Screens deposited in PubChem by several laboratories.
Shown are actives, neighbours in structure and some others; about 2% of the full set was active somewhere.
SR-BI DiI-HDL act = SR-BI HDL lipid transfer activation | CHO ldlA[mSR-BI] cells, DiI-HDL uptake fluorescence, 3 h; 100 = double the neutral-control signal | activation, % at 12.5 µM | 320,000 tested, 0.096% active | AID 504775;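 active means mean replicate activation of at least 60% and every replicate at or above 60%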;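 further: 0% = median plate neutral-control signal and 100% = twice that signal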
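material = CHO ldlA[mSR-BI] cells | medium = Ham's F12 with 0.5% BSA, HEPES 25 mM, pH 7.4 | reagent = fluorescent DiI-HDL, 10 µg/mL final | compound dosing = single-point compound dose | incubation = 3 h, 37 °C | measured by = bottom-read fluorescence, 550/595 nm | measure = HDL uptake via cellular fluorescence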
NSD2 HMT inh = blocks human histone methyltransferase NSD2 | 310,000 tested, 0.54% active | inhibition, % at 12.5 µM | NSD2 peptide methylation, AlphaScreen, 120 min; in the data active means inhibition above about 50%
ARNT TACC3 PPI = ARNT/TACC3 interaction disruption. Q9Y6A5. AlphaScreen His-ARNT PAS-B/GST-TACC3 binding, luminescence; TACC3 fragment carries E629A point mutation. inhibition, % at 9.99 µM. 390,000 tested, 0.66% active;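 active means mean inhibition of replicates at least 50% and at least half of replicates each reaching 50%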;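 further: 0% = complete ARNT plus TACC3 wells and 100% = ARNT alone without TACC3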
Xi reactivation = reactivates the inactive X chromosome in mouse fibroblasts; XiGFP mouse fibroblasts, % GFP-positive cells imaging, 3 d; cells co-treated with 5-aza-dC sensitizer; scaled so ellipticine positive control = 100%; activation, % at 7.58 µM; 360,000 tested, 0.055% active;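 active means mean normalized replicate activation at least 10% and every replicate at or above 10%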;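 further: 0% = median of on-plate neutral control wells and 100% = ellipticine 6 µM median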
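Schedule: 3 d treatment, 15 min room-temperature fixation; system: 68-5-11 XiGFP fibroblast line; buffer or medium: DMEM plus 5-aza-dC sensitizer; control set: ellipticine 6 µM positive control; compound: one concentration, pinned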
SR-BI HDL uptake = inhibitors of mouse SR-BI mediated HDL lipid uptake | Q61009 | ldlA[mSR-BI] CHO cells, DiI-HDL uptake fluorescence, 3 h | inhibition, % at 12.5 µM | 320,000 tested, 0.96% active;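 active means mean replicate inhibition of at least 70% and a set share of replicates each scoring 70 or more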;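 further: 0% = median of neutral control wells and 100% = median of positive control wells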
Target sequence (Q61009 whole entry, looked up): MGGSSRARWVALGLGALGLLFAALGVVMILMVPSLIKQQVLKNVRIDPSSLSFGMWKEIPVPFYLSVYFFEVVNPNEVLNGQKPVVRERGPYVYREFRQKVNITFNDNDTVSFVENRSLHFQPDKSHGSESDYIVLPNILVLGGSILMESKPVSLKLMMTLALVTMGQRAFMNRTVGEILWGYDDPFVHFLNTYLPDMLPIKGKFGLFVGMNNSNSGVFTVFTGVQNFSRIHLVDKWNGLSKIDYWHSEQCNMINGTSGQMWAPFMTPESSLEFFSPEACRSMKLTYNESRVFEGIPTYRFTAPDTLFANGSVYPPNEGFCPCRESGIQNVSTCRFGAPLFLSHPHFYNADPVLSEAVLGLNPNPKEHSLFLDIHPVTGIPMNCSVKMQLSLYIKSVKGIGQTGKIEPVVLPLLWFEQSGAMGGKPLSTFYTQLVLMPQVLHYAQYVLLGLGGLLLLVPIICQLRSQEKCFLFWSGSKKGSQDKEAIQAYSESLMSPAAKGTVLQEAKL
HGIII-sPLA2 inh = Inhibits HGIII-sPLA2 liposome hydrolysis, primary screen; Q9NZ20; QFRET BODIPY PC-A2 liposome hydrolysis, fluorescence; inhibition, % at 12.2 µM; 370,000 tested, 0.56% active; AID 743126;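 active means inhibition above mean plus 3 SD of compounds lying within the high and low control bounds, cut at about 19% in these data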;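 further: 0% = median of test compound wells and 100% = no enzyme DMSO wells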
* marks the source's active call; other numbers are inactive results; . = not tested or not shown.

SMILES	SR-BI DiI-HDL act	NSD2 HMT inh	ARNT TACC3 PPI	Xi reactivation	SR-BI HDL uptake	HGIII-sPLA2 inh
Cc1cc(-c2nc3cc(F)ccc3s2)ccc1N	-5	5	.	0	5	11
COc1ccc(OC)c2[nH]c(=O)c(CCNS(=O)(=O)c3ccc(Cl)cc3)cc12	-26	1	48*	.	26	-1
COc1ccc(CN2[C@H](CO)[C@@H]3c4ccccc4N(C(=O)CC(F)(F)F)C[C@@H]32)cc1	.	.	-12	0	.	.
CCC(C)NC(=O)C1CCN(S(=O)(=O)N2CCCC2)CC1 (centres undefined)	-7	-3	-1	.	7	-2
COc1ccc2[nH]c3c4c(ccc3c2c1)C(=O)C=CC4=O	-7	8	5	12*	7	13
C[C@@H]1CN([C@H](C)CO)C(=O)c2cc(NC(=O)Cc3cn(C)c4ccccc34)ccc2O[C@H]1CN(C)S(=O)(=O)c1ccc(F)cc1	-73	.	5	0	73*	-51
Cc1cccc(C)c1NC(=O)CSc1nnc(-c2ccco2)c(-c2ccco2)n1	39	.	57*	.	-39	.
CC(=NNC(=O)c1ccncc1)c1ccc(O)cc1O	-4	-2	85*	0	4	-1
C=CCn1c(Cc2csc(N)n2)nnc1SCc1ccc(C(=O)OC)cc1	-3	-1	28	.	3	2
COC(=O)c1sc2ccccc2c1NC(=O)c1ccc(S(=O)(=O)N2CC(C)CC(C)C2)cc1 (centres undefined)	-22	-1	-30	0	22	4
CCOc1ccc(N2C(=O)C(CC(=O)Nc3ccccc3)N(Cc3ccccn3)C2=S)cc1 (centres undefined)	-25	2	-5	0	25	-26
Cc1ccc(-c2cc(C(F)F)n3ncc(C(=O)N4CCN(c5ccccn5)CC4)c3n2)cc1	-77	.	.	0	78*	-1
CC(=O)NC(c1ccccc1)c1cc(Cl)c2cccnc2c1O (centres undefined)	45	-5	38	0	-45	-4
O=C(Cn1cnc([N+](=O)[O-])n1)N/N=C/c1ccc(O)cc1O	-3	-1	63*	0	3	-6
CCCCCC(=O)NNC(=S)NC(C)=O	-5	-5	71*	0	5	2
CN(C)CCCNC(=O)C[C@@H]1CC[C@H]2[C@@H](COC[C@@H](O)CN2Cc2cccc(C(F)(F)F)c2)O1	.	.	16	0	.	.
O=CNc1ccc2c3c(cccc13)-c1ccccc1-2	-14	.	-23	55*	14	-14
C[C@@H]1CCCN1[C@H]1CS(=O)(=O)N[C@@H]1COCc1ccccc1	.	.	.	0	.	3
COc1cccc(NC(=O)CCC(=O)Nc2cc(OC)c(NC(=O)c3cccs3)cc2OC)c1	-13	-15	50*	0	13	-6
O=C(c1ccc(COc2c(F)c(F)c(F)c(F)c2F)o1)N1CCN(Cc2ccc3c(c2)OCO3)CC1	-8	3	-8	.	8	-15
CCOC(=O)c1ccc(N/C(=N\S(=O)(=O)c2ccccc2C)c2ccccc2)cc1	-29	3	0	.	29	-34
OC[C@@H]1[C@@H](c2ccc(Br)cc2)[C@@H]2CN(Cc3ccccn3)CCCCN12	.	.	14	0	.	.
CCCCCCCCOC(=O)c1cc([N+](=O)[O-])c(Sc2ncnc3nc[nH]c23)c([N+](=O)[O-])c1	-77	4	4	0	77*	-6
CCOc1ccc2nc(SCC(=O)Nc3cccc(S(=O)(=O)NC4=NCCCCC4)c3)[nH]c2c1	-34	6	-1	0	34	-29
COc1ccc(/C=C/C(=O)NC(=S)Nc2ccc(S(=O)(=O)N=C(N)N)cc2)cc1OC	286*	17	-2	0	-286	-3
SMILES	SR-BI DiI-HDL act	NSD2 HMT inh	ARNT TACC3 PPI	Xi reactivation	SR-BI HDL uptake	HGIII-sPLA2 inh
C[C@H](CO)N1C[C@H](C)[C@H](CN(C)S(=O)(=O)c2cn(C)cn2)Oc2c(NS(=O)(=O)c3ccc(F)cc3)cccc2C1=O	.	.	6	0	.	.
COc1cc(/C=C2/C(=O)N(c3ccc(C(=O)O)cc3)N=C2C)cc(OC)c1O	2	7	12*	0	-2	5
CC1CCCC(NC(=O)c2ccc(COc3ccccc3)o2)C1C (centres undefined)	-15	0	3	0	15	-4
CC1=NN(C(=O)c2csc(C)c2)C(O)(C(F)(F)F)C1 (centres undefined)	-33	-6	-4	.	33	-2
NC(=O)N/N=C\c1cc(Br)ccc1O	15	0	11	0	-15	-8
CC1CN(C2CCN(S(=O)(=O)c3ccccc3)CC2)CC(C)O1 (centres undefined)	289*	1	1	.	-289	9
Cc1ccc(OCc2nc(-c3ccccn3)no2)cc1	1	.	6	.	-1	3
O=[N+]([O-])c1ccc(N2N=C(c3ccccc3)CC2c2ccccc2O)cc1 (centres undefined)	-39	-7	.	32*	39	-39
CN(C)c1ccc2c(c1)[C@H]1C[C@@H](CC(=O)NCc3ccc(Oc4ccccc4)cc3)O[C@@H](CO)[C@H]1O2	.	.	24	0	.	.
CCOC(=O)CSCc1cn2cc(Cl)ccc2n1	-13	-2	1	.	13	.
COc1ccccc1C(=O)OCn1nnc2ccccc2c1=O	7	.	1	0	-7	5
NC(=O)c1cc2ccccc2o/c1=N\NC(=O)c1ccco1	32	-1	10	0	-32	2
O=c1c(C=NCCCn2ccnc2)c(-c2ccccc2)[nH]n1-c1nc2ccccc2s1	15	7	54*	.	-15	-21
CC(C)n1ncc2c(C(=O)Nc3cccc(S(=O)(=O)N(C)C)c3)cc(C3CC3)nc21	-76	5	13	0	76*	-22
CN1C(=O)c2cc(NC(=O)Cc3ccccc3)ccc2OC[C@@H]2O[C@H](CC(=O)NCC3CC3)CC[C@H]21	.	.	6	0	.	.
Cc1c(C=O)c2ccccc2n1CC(=O)NCc1ccccc1	.	1	1	0	.	3
COc1cc(/C=C/C(=O)OCC(=O)Nc2ccc(S(=O)(=O)N3CCCC3)cc2)ccc1O	-82	-2	.	0	82*	-29
CC(=O)c1cccc(NC(=O)C(CC(C)C)NC(=O)C2CCCCC2)c1 (centres undefined)	-66	.	-2	0	66	2
CC(CCc1ccccc1)NC(=O)C1CCCN(C(=O)c2cc3sccc3n2C)C1 (centres undefined)	-80	1	6	.	80*	-19
CC(C)(C)OC(=O)NC(Cc1ccccc1)C(=O)N1CCC(C(=O)NCC(=O)Nc2ccc(F)cc2)CC1 (centres undefined)	5	-1	5	0	-5	-11
COc1ccc(NC(=O)c2cc([N+](=O)[O-])ccc2N2CCCCC2)cc1	-90	45	.	0	90*	4
